Experimental data from ChEMBL document CHEMBL1155718, “The complestatins as HIV-1 integrase inhibitors. Efficient isolation, structure elucidation, and inhibitory activities of isocomplestatin, chloropeptin I, new complestatins, A and B, and acid-hydrolysis products of chloropeptin I” (J Nat Prod, 2001).

What was measured:
[1] = biological target: T1, Human immunodeficiency virus type 1 integrase (Human immunodeficiency virus 1, UniProt Q7ZJM1); test: Inhibition of HIV1 integrase 3' processing/strand transfer coupled activity
Summary of the method: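 In vitro assay with recombinant HIV-1 integrase that recapitulates the staged integration process, measuring coupled 3′-processing and strand transfer. IC50 was reported.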

[2] = biological target: T1, Human immunodeficiency virus type 1 integrase; test: Inhibition of HIV1 integrase strand transfer activity
Summary of the method: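 Staged strand transfer assay using complexes preassembled on viral donor DNA with recombinantly expressed HIV-1 integrase. IC50 was reported.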

[3] = Inhibition of HIV1 recombinant gp120/CD4 interaction by ELISA
[4] = biological target: T1, Human immunodeficiency virus type 1 integrase; test: Inhibition of disintegration activity of HIV1 intact integrase
Summary of the method: (§1)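 Disintegration activity was measured with both full-length HIV-1 integrase and its catalytic core domain (amino acids 50-212). IC50 was reported.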

[5] = test system: Human immunodeficiency virus; test: Antiviral activity against HIV PIC; format: functional, organism-based; conditions: Human immunodeficiency virus 1, PIC
Summary of the method: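 Preintegration complexes were isolated from HIV-1-infected cells and tested for integration activity in vitro. IC50 was reported.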

[6] = test system: Human immunodeficiency virus 1; test: Antiviral activity against HIV1 assessed as inhibition of viral spread in infected cells; format: functional
Summary of the method: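 HIV-1 multiple-cycle replication (viral spread) assay in cell culture. Inhibition was expressed as IC95, and in some cases also as IC50.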

[7] = biological target: T1, Human immunodeficiency virus type 1 integrase; test: Inhibition of disintegration activity of HIV1 integrase catalytic core domain (50 to 212); summary of the method: as §1
[8] = biological target: T1, Human immunodeficiency virus type 1 integrase; test: Inhibition of integration activity of HIV1 intact integrase
[9] = test system: Human immunodeficiency virus; test: Antiviral activity against HIV; format: functional, organism-based; conditions: Human immunodeficiency virus 1

T1 sequence (Q7ZJM1 whole entry): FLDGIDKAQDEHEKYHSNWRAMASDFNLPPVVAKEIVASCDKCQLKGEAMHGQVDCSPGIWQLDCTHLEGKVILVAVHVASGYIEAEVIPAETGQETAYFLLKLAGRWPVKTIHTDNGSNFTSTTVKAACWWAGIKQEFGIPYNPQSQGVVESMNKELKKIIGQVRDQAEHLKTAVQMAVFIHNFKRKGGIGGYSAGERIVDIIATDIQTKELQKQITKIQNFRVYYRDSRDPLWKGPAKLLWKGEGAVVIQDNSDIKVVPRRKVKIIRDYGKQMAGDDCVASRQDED

SMILES | IC50 [1] | IC50 [2] | IC95 [6] | further results
CN1C(=O)[C@@H](c2cc(Cl)c(O)c(Cl)c2)NC(=O)[C@@H]2NC(=O)[C@@H](c3cc(Cl)c(O)c(Cl)c3)NC(=O)[C@H](NC(=O)C(=O)c3cc(Cl)c(O)c(Cl)c3)CC3(O)C(=O)Nc4cc(ccc43)-c3cc2cc(c3O)Oc2ccc(cc2)C[C@H]1C(=O)N[C@@H](C(=O)O)c1ccc(O)cc1 (stereo partly drawn) [COMPLESTATIN B] | 1.7 µM | 12.5 µM | – | –
CN1C(=O)[C@@H](c2cc(Cl)c(O)c(Cl)c2)NC(=O)[C@@H]2NC(=O)[C@@H](c3cc(Cl)c(O)c(Cl)c3)NC(=O)[C@H](NC(=O)C(=O)c3cc(Cl)c(O)c(Cl)c3)Cc3c[nH]c4cc(ccc34)-c3cc2cc(c3O)Oc2ccc(cc2)C[C@H]1C(=O)N[C@@H](C(=O)O)c1ccc(O)cc1 [ISOCOMPLESTATIN] | 0.2 µM | 4 µM | 5 µM | IC50 [3]: 2 µM; IC50 [4]: 0.5 µM; IC50 [5]: 3 µM; IC50 [7]: 0.5 µM; IC50 [8]: 3 µM; IC50 [9]: 0.2 µM
CN[C@@H](Cc1ccc(Oc2cc3cc(c2O)-c2cccc4c(c[nH]c24)C[C@@H](N)C(=O)N[C@H](c2cc(Cl)c(O)c(Cl)c2)C(=O)N[C@H]3C(=O)N[C@@H](C(=O)O)c2cc(Cl)c(O)c(Cl)c2)cc1)C(=O)O | 3.8 µM | 45 µM | – | –
CN1C(=O)[C@@H](c2cc(Cl)c(O)c(Cl)c2)NC(=O)[C@@H]2NC(=O)[C@@H](c3cc(Cl)c(O)c(Cl)c3)NC(=O)[C@H](N)Cc3c[nH]c4c(cccc34)-c3cc2cc(c3O)Oc2ccc(cc2)C[C@H]1C(=O)O | 0.5 µM | 6 µM | 7.5 µM | –
CN(C(=O)[C@H](N)c1cc(Cl)c(O)c(Cl)c1)[C@@H](Cc1ccc(Oc2cc3cc(c2O)-c2cccc4c(c[nH]c24)C[C@@H](N)C(=O)N[C@H](c2cc(Cl)c(O)c(Cl)c2)C(=O)N[C@H]3C(=O)O)cc1)C(=O)O | 7.8 µM | 86 µM | – | –
CN1C(=O)[C@@H](c2cc(Cl)c(O)c(Cl)c2)NC(=O)[C@@H]2NC(=O)[C@@H](c3cc(Cl)c(O)c(Cl)c3)NC(=O)[C@H](NC(=O)C(=O)c3cc(Cl)c(O)c(Cl)c3)Cc3c[nH]c4c(cccc34)-c3cc2cc(c3O)Oc2ccc(cc2)C[C@H]1C(=O)O | 0.6 µM | 8 µM | 5 µM | –
CN1C(=O)[C@@H](c2cc(Cl)c(O)c(Cl)c2)NC(=O)[C@@H]2NC(=O)[C@@H](c3cc(Cl)c(O)c(Cl)c3)NC(=O)[C@H](NC(=O)C(=O)c3cc(Cl)c(O)c(Cl)c3)CC3C(=O)Nc4cc(ccc43)-c3cc2cc(c3O)Oc2ccc(cc2)C[C@H]1C(=O)N[C@@H](C(=O)O)c1ccc(O)cc1 (stereo partly drawn) [COMPLESTATINS A] | 0.8 µM | 12.5 µM | – | –
CN[C@@H](Cc1ccc(Oc2cc3cc(c2O)-c2cccc4c(c[nH]c24)C[C@@H](N)C(=O)N[C@H](c2cc(Cl)c(O)c(Cl)c2)C(=O)N[C@H]3C(=O)O)cc1)C(=O)O | 28 µM | > 100 µM | – | –
CN1C(=O)[C@@H](c2cc(Cl)c(O)c(Cl)c2)NC(=O)[C@@H]2NC(=O)[C@@H](c3cc(Cl)c(O)c(Cl)c3)NC(=O)[C@H](NC(=O)C(=O)c3cc(Cl)c(O)c(Cl)c3)Cc3c[nH]c4c(cccc34)-c3cc2cc(c3O)Oc2ccc(cc2)C[C@H]1C(=O)N[C@@H](C(=O)O)c1ccc(O)cc1 [CHLOROPEPTIN] | 0.4 µM | 5 µM | 5 µM | –
